PAD4 FP inh: PAD4 (human) enzyme inhibition; Q9UM07; recombinant PAD4, RCA probe fluorescence polarization; inhibition, % at 6.36 µM; 330,000 compounds, 0.41% hits; AID 485272;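 active means percent inhibition above a cutoff equal to the mean of all tested compounds plus 3 SD, cut at about 15% in these data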;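 further: 0% = PAD4 with RCA probe and DMSO and 100% = probe without PAD4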
PRMT1 inh: blocks human protein arginine methyltransferase 1; Q99873; recombinant PRMT1, activity-based probe fluorescence polarization; 370,000 compounds, 1.3% hits; inhibition, % at 2.79 µM; AID 652257;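 active means inhibition above about 21% made by adding two undisclosed values, limit read from the data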
TDP2 absorb: blocks human TDP2 phosphodiesterase activity; recombinant TDP2, T5PNP hydrolysis, p-nitrophenol absorbance 415 nm; inhibition, % at 12.8 µM; 370,000 compounds, 0.34% hits; AID 720702;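 active means inhibition above the mean of all tested compounds plus 3 SD, set per campaign, cut at about 25% in these data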;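 further: 0% = DMSO with enzyme and 100% = buffer with substrate but no TDP2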
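Material: recombinant human TDP2; quantity: TDP2 enzyme at 120 nM final; medium: Tris-HCl pH 7.5 with MgCl2; compound: single concentration, 12.8 µM nominal, with 1% DMSO; incubation: 2 h enzyme incubation at 37 °C; signal: epi absorbance; measure: percent inhibition; benchmarks: high control without enzyme, low control DMSO plus TDP2; repeats: singlicate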
GSTO1 inh: blocks human GSTO1 in RBBP9 counter-screen; 300,000 compounds, 1.1% hits; inhibition, % at 5.96 µM; recombinant GSTO1, activity-based probe fluorescence polarization; AID 1974; P78417;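 active means inhibition above the campaign mean inhibition plus 3 SD, cut at about 35% in these data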;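 further: 0% = GSTO1-1 with DMSO and 100% = wells lacking GSTO1-1 enzyme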
eLon inh: inhibits E. coli Lon protease; P0A9M0; inhibition, % at 7.94 µM; purified E. coli Lon protease, fluorescence polarization; 360,000 compounds, 0.42% hits; in the data active means inhibition above about 13%, passing the limit was not always enough;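 further: 0% = enzyme with probe and DMSO and 100% = no enzyme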
Target sequence (P0A9M0 whole entry, looked up): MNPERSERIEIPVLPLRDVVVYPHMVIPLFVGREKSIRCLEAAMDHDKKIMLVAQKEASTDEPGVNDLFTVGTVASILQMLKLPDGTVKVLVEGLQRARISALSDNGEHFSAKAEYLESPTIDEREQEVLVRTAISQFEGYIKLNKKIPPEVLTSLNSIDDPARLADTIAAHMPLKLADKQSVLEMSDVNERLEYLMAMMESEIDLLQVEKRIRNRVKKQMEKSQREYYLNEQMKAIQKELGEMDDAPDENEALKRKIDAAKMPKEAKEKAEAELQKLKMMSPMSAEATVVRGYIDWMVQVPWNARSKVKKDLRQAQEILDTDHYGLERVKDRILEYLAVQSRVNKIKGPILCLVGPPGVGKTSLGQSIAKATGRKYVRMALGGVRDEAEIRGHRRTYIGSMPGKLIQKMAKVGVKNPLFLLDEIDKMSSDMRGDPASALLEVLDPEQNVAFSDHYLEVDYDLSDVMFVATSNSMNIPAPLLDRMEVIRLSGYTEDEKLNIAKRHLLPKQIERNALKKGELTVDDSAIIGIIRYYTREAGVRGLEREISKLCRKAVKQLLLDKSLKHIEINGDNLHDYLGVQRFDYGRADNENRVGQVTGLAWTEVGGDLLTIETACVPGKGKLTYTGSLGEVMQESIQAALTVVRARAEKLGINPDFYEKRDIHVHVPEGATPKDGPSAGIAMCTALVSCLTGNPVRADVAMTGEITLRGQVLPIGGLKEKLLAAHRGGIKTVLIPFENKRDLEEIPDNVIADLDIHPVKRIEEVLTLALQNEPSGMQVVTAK
GSTO1 inh conf: confirmation of human GSTO1 inhibitors; recombinant GSTO1, probe fluorescence polarization; 2,400 compounds, 54% hits; inhibition, % at 5.96 µM; shares compounds with GSTO1 inh;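 active means inhibition above the primary screen's cutoff, its mean inhibition plus 3 SD, cut at about 35% in these data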;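 further: loss of polarization as inhibitors block binding of rhodamine sulfonate ester activity probe; 0% = GSTO1 with DMSO and 100% = wells lacking GSTO1 enzyme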
Starred values were filed as active, the others as inactive. Sampled rows, rich in hits. Any-hit rate of the full collection: about 2.5%.

Screening CCOc1ncccc1C(=O)NNC(=O)c1cccc(S(=O)(=O)Nc2ccc(OC)cc2)c1 returned PAD4 FP inh 3.5, PRMT1 inh -3.6, TDP2 absorb -11.1, GSTO1 inh 10.8 and eLon inh 0.7.
For CC(/C=C1\SC(=S)N(NS(=O)(=O)c2ccc(C)cc2)C1=O)=C\c1ccccc1 the results were PAD4 FP inh -6.7, PRMT1 inh 7.0, TDP2 absorb 5.2, GSTO1 inh 47.6*, eLon inh 3.3 and GSTO1 inh conf 36.0*.
Screening COc1ccc(C(=O)CSc2nnc(Cc3ccccc3)o2)cc1 returned PAD4 FP inh -0.2, PRMT1 inh -2.0, TDP2 absorb 4.4, GSTO1 inh 37.9*, eLon inh -0.2 and GSTO1 inh conf 27.7.
For COCc1[nH][nH]c(=O)c1/C=N/N1CCOCC1 the results were PAD4 FP inh -8.1, PRMT1 inh 0.1, TDP2 absorb -2.7, GSTO1 inh 38.3*, eLon inh -2.7 and GSTO1 inh conf 5.8.
Screening COc1ccc(/C=N/NC(=O)c2ccn[nH]2)cc1CSc1ccccn1 returned PAD4 FP inh 0.4, PRMT1 inh -0.4, TDP2 absorb -5.8, GSTO1 inh 46.7*, eLon inh -3.8 and GSTO1 inh conf -5.1.
O=C1CN(C(=O)COC(=O)c2ccc(Br)o2)c2ccccc2N1 was read as PAD4 FP inh 0.0, PRMT1 inh 10.5, TDP2 absorb -13.6 and eLon inh -8.3.
O=C(NCCN1CCOCC1)NC1(C(F)(F)F)Oc2ccccc2O1 was read as PAD4 FP inh -1.5, PRMT1 inh 5.4, TDP2 absorb 0.6, GSTO1 inh 57.3*, eLon inh -0.8 and GSTO1 inh conf 4.7.
Screening COCc1[nH][nH]c(=O)c1C=Nc1ccccc1 returned PAD4 FP inh -3.5, PRMT1 inh 1.0, TDP2 absorb 5.9, GSTO1 inh 2.6 and eLon inh 5.6.
Screening CC(=O)C(=Cc1ccccc1)c1ccccc1 returned PRMT1 inh 7.0, TDP2 absorb -7.0 and eLon inh -3.2.
For O=C(CCNc1cccc(F)c1)c1cc2ccccc2o1 the results were PAD4 FP inh 0.2, PRMT1 inh 15.6, TDP2 absorb -5.7, GSTO1 inh -19.8 and eLon inh 0.7.
C=CCn1c(O)c(N=NC(=S)Nc2ccccc2C)c2cc(S(=O)(=O)N3CCOCC3)ccc21 was read as PAD4 FP inh 0.0, PRMT1 inh -5.8, TDP2 absorb 3.5, GSTO1 inh 42.1*, eLon inh 3.0 and GSTO1 inh conf 7.1.
Screening CC(OC(=O)/C=C/c1ccco1)C(=O)Nc1cccc([N+](=O)[O-])c1 (stereo unspecified) returned PAD4 FP inh 2.3, PRMT1 inh -0.7, TDP2 absorb 1.2, GSTO1 inh -2.2 and eLon inh 1.3.
For O=C(NCc1cccnc1)NC1(C(F)(F)F)Oc2ccc(Cl)cc2O1 (stereo unspecified) the results were PAD4 FP inh -5.9, GSTO1 inh 27.0 and eLon inh -8.6.
`CCOc1ccc(C(=O)Oc2cc(C)[nH]c(=O)c2[N+](=O)[O-])cc1` gave PAD4 FP inh 0.8, PRMT1 inh 4.1, TDP2 absorb -8.8, GSTO1 inh 61.4*, eLon inh -11.4 and GSTO1 inh conf 2.2.
`COc1cc(-c2nnc(SCC(=O)c3ccc(C)cc3)o2)cc(OC)c1OC` gave PAD4 FP inh 1.6, PRMT1 inh 1.3, TDP2 absorb -7.3, GSTO1 inh 37.9*, eLon inh 0.3 and GSTO1 inh conf 27.1.
For CCOc1cc(CNc2ccc(O)cc2)cc(Br)c1OCc1ccccc1F the results were PAD4 FP inh 7.8, GSTO1 inh 80.4*, eLon inh 11.7 and GSTO1 inh conf 1.1.
CC(=O)Oc1ccc(N(C(C)=O)S(=O)(=O)c2cccs2)c2ccccc12 was read as PAD4 FP inh -5.4, PRMT1 inh 10.9, TDP2 absorb 7.9, GSTO1 inh 51.8*, eLon inh -7.5 and GSTO1 inh conf 13.5.
`Cc1cc(Cl)ccc1OCC(=O)NNC(=O)c1cnccn1` gave PAD4 FP inh -8.2, PRMT1 inh -0.2, TDP2 absorb -12.0, GSTO1 inh 14.2 and eLon inh 10.2.
For COc1ccc(NC(=O)CCN2CCN(S(=O)(=O)c3ccc(Br)cc3)CC2)cc1 the results were PAD4 FP inh 0.6, PRMT1 inh -3.1, TDP2 absorb 7.5, GSTO1 inh 71.0*, eLon inh -6.5 and GSTO1 inh conf 5.7.
CCC(=O)Nc1c2c(nn1-c1ccc(C)cc1)CS(=O)(=O)C2 was read as PAD4 FP inh 3.3, GSTO1 inh 9.1 and eLon inh -5.5.
For COC(=O)CCCC1=CC2=CC(=O)C(C)(OC(=O)c3cccs3)C(=O)C2=CN1Cc1ccco1 (stereo unspecified) the results were PAD4 FP inh -4.6, PRMT1 inh 18.0, TDP2 absorb -0.7, GSTO1 inh 18.3 and eLon inh 7.4.
For O=[N+]([O-])c1cncc([N+](=O)[O-])c1Nc1cccc(O)c1 the results were PAD4 FP inh 6.3, PRMT1 inh 5.1, TDP2 absorb 1.2, GSTO1 inh 70.0*, eLon inh -13.4 and GSTO1 inh conf 13.2.
For CC(C)CNC(=O)COC(=O)c1c2c(nc3ccccc13)CCC2 the results were PAD4 FP inh 0.3, PRMT1 inh -0.9, TDP2 absorb 21.4, GSTO1 inh -3.5 and eLon inh -1.7.
For Cc1c(O)cc2c(c1O)C(=O)CC(c1ccc(O)cc1)O2 (stereo unspecified) the results were PAD4 FP inh -0.7, PRMT1 inh 2.3, TDP2 absorb -1.6, GSTO1 inh 50.8*, eLon inh -14.8 and GSTO1 inh conf 10.1.
For Cn1c(-c2ccccc2)cnc1SCC(=O)N1CCCc2ccccc21 the results were PAD4 FP inh 4.7, PRMT1 inh -2.4, TDP2 absorb -0.9, GSTO1 inh 3.0 and eLon inh -3.3.
Screening Cc1ccc2c(c1)c1c(n2CC(O)CNC(CO)(CO)CO)CCCC1 (stereo unspecified) returned PAD4 FP inh -1.9, PRMT1 inh -0.1, TDP2 absorb 9.7, GSTO1 inh 3.0 and eLon inh 4.8.
`COC(=O)CC1OCC=C2CN3CCC45C6=CC(=O)C(=O)C([N+](=O)[O-])=C6NC4C1C2CC35` (stereo unspecified) gave PRMT1 inh 29.8*, TDP2 absorb 67.7* and eLon inh 2.4.
Cc1c(C(=O)NCc2ccco2)oc2ccc(Br)cc12 was read as PRMT1 inh 1.7, TDP2 absorb -16.0 and eLon inh -17.3.
Screening COc1ccc(N2CCCN(CC(=O)Nc3ccc(Cl)cc3)CC2)cc1 returned PRMT1 inh 9.7 and TDP2 absorb 1.9.
Cc1ccc(NC(=O)CCl)c(C)c1 was read as PAD4 FP inh 1.8, PRMT1 inh 8.2, TDP2 absorb 9.2, GSTO1 inh 82.0*, eLon inh 0.5 and GSTO1 inh conf 90.7*.
Screening CN1CC=C(c2ccccc2)N(c2ccc(Cl)cc2)C1=O returned PRMT1 inh -3.3 and TDP2 absorb -3.2.
N#CC1=C(N)Oc2n[nH]c(-c3cccs3)c2C1c1ccco1 (stereo unspecified) was read as PAD4 FP inh 3.1, PRMT1 inh 7.4, TDP2 absorb 1.9, GSTO1 inh 21.6 and eLon inh -15.9.

Assay outcomes (PubChem)
